CHT block: inhibitors of human choline transporter CHT; actives 0.86% (n = 310,000); CHT-expressing cells, membrane potential dye, choline response; hits give low values; AID 488975; B-score at 10 µM;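 active = B-score over 3 SD under the library average, and starting fluorescence ratio not unusually high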;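 also: choline stimulus applied at its EC90 after an EC20 pre-addition; B-score computed on integrated fluorescence ratio after choline addition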
Target sequence (Q9GZV3 whole entry, looked up): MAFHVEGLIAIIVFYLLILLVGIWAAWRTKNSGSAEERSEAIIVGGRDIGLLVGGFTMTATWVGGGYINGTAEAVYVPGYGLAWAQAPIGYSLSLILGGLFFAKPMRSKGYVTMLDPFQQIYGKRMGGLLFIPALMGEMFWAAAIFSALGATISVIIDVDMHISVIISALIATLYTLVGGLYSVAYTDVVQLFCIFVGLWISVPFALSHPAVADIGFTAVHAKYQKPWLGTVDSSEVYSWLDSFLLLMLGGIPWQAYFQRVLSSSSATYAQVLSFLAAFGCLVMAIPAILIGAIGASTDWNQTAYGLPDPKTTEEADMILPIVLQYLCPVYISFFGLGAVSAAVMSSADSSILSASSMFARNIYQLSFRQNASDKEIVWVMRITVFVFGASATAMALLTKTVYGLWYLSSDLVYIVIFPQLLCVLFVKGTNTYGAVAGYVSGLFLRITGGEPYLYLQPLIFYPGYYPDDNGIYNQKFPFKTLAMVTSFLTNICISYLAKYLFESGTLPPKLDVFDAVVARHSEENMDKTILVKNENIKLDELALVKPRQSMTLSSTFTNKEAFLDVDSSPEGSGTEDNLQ
CHT PAM: human CHT allosteric activation; Q9GZV3; CHT-expressing cells, membrane potential dye, choline EC20; hits give high values; LV-AA mutant CHT in HEK293 cells; B-score at 10 µM; actives 0.49% (n = 310,000);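 active = initial fluorescence not abnormally high and integrated response B-score, plate-corrected, over 3 SD above library mean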
TMEM16A act: mouse TMEM16A channel activation, primary screen; Q8BHY3; HEK293 TMEM16A/YFP-H148Q/I152L, iodide quench fluorescence; hits give low values; B-score at 10 µM; actives 0.3% (n = 340,000); AID 623877;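 active = fluorescence-ratio B-score plate-corrected deviation score at least 3 library SD below zero, with starting fluorescence score within 5 deviations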;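 also: channel opened by trigger with iodide after compound preincubation; score built on the fluorescence ratio of max minus min over baseline; more negative score means more quench and so TMEM16A activation or potentiation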
IMP-1 inh: inhibitors of Pseudomonas aeruginosa IMP-1 metallo-beta-lactamase | purified IMP-1, nitrocefin hydrolysis, epi-absorbance fluorescence | inhibition, % at 5.6 µM | actives 0.45% (n = 290,000);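 active = inhibition above the mean plus 3 SD of all compounds in the same screening run, cut at about 4.5% in these data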
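System: purified IMP-1 / Input: IMP-1 dispensed at 0.2 nM / Medium: 50 mM HEPES pH 7.1, 50 µM ZnSO4, 0.05% Brij 35 / Timing: 15 min enzyme–compound preincubation, then 25 min nitrocefin reaction, 25 °C / Technique: plate fluorescence quenching by hydrolysis product, ex 480/em 530 nm / Repeats: singlicate testing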
ANO1 block: blocks the mouse calcium-activated chloride channel TMEM16A. normalized B-score (activity score, 25-100; higher = stronger inhibition) at 10 µM. AID 588511. HEK293 TMEM16A/YFP iodide influx fluorescence, ionomycin. actives 1.2% (n = 310,000);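 active = ratio plate-corrected score three or more library SD toward inhibition, starting fluorescence score within five deviations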;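 also: score derived from kinetic fluorescence span divided by baseline fluorescence per well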
VIM-2 inh: inhibitors of Pseudomonas aeruginosa VIM-2 metallo-beta-lactamase. purified VIM-2, nitrocefin hydrolysis, epi-absorbance fluorescence. inhibition, % at 5.6 µM. actives 0.89% (n = 290,000). AID 1527;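 active = inhibition above the mean of all tested compounds plus 3 SD, cutoff set per screening run, cut at about 7.5% in these data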;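 also: red hydrolysis product quenches plate fluorescence so inhibitors raise well fluorescence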
A number is an active result; n = inactive; x = no result shown. Most compounds without a hit are left out; they make up all but 3.4% or so of the library.

SMILES	CHT block	CHT PAM	TMEM16A act	IMP-1 inh	ANO1 block	VIM-2 inh
COc1ccc(C(=O)NCc2cc(C(C)C)no2)cc1OC1CCN(C(C)C)CC1	x	x	n	n	n	n
O=C(CN1C(=O)c2ccccc2S1(=O)=O)Nc1ccon1	n	n	n	x	n	x
Cc1nn(-c2ccccc2)c(Cl)c1CN(C(=O)CCl)c1ccc(Cl)cc1	n	n	n	n	n	n
Cc1ccc(C)c(OCC(O)CNC2CCCC2)c1 (stereo unspecified)	n	n	n	n	n	n
CCCn1nc(C(=O)N2CCN(c3ccccn3)CC2)c2ccccc2c1=O	x	x	n	x	x	x
COc1cccc(NC(=O)Cn2c3ccc(F)cc3c3nc4n(c(=O)c32)CCCS4)c1	n	n	n	6.5	n	n
Cc1cc2ccccc2n2c(SCC(=O)N3CCOCC3)nnc12	n	n	n	n	n	8.0
CSc1ccc(Cl)c(C(=O)Nc2cc(S(=O)(=O)N3CCOCC3)ccc2N2CCOCC2)c1	x	x	n	x	x	x
N#Cc1c(NCCCO)nc(-c2ccccc2)c2c1CCCC2	n	n	n	n	n	n
C/C(=N/OC(=O)c1ccccc1Br)c1ccc(C)cc1	n	n	n	n	25	n
CN1CCc2ccc(NC(=O)c3ccc(C(F)(F)F)cc3)cc2C1	n	n	n	n	n	n
N#C/C(=C(/O)CN1CCCC1)c1nc(-c2ccccc2)cs1	n	n	n	n	n	n
O=S(=O)(NC1CCCCC1N1CCN(c2ccccc2F)CC1)c1ccc(Cl)cc1 (stereo unspecified)	n	n	-40	n	n	n
O=C(Nc1ccccc1)C1CC(=O)N(C2CCCCC2)C1 (stereo unspecified)	n	n	-7.7	n	n	n
COc1cc(/C=C2/SC(=S)N(c3c(C)n(C)n(-c4ccccc4)c3=O)C2=O)ccc1O	n	n	-8.09	n	n	n
Cc1cc(NC(=O)c2c(-c3c(Cl)cccc3Cl)noc2C)n(C)n1	n	n	n	n	n	n
COc1cc(/C=N/NC(=O)CCn2nnc3ccccc32)ccc1O	n	n	n	n	n	n
O=C(NCCCN1CCOCC1)c1cc2nc(-c3ccco3)cc(C(F)(F)F)n2n1	n	n	n	n	n	12
Cc1nc2c(C)cccn2c(=O)c1NC(=O)c1ccc2c(c1)OCO2	n	n	n	x	n	x
CCOC(=O)c1cnc2c(C)c(C)ccc2c1NCCN1CCOCC1	x	x	n	n	x	8.6
FC(F)(F)Oc1ccc(NC(=S)Nc2ccc(OC(F)(F)F)cc2)cc1	n	n	n	n	25	n
CC(Sc1nnnn1C1CCCC1)C(=O)Nc1cccc(S(=O)(=O)N2CCOCC2)c1 (stereo unspecified)	x	x	n	x	x	x
CCOC(=O)CSC1=C(C#N)C(=O)NC(c2ccc(OC)cc2)S1 (stereo unspecified)	n	n	n	n	n	n
CC1CCCN(S(=O)(=O)c2ccc(C(=O)NC(C)c3ccccc3)cc2)C1 (stereo unspecified)	x	x	n	x	x	x
C1=C(CCNc2ncnc3nc[nH]c23)CCCC1	n	n	n	n	25	n
SMILES	CHT block	CHT PAM	TMEM16A act	IMP-1 inh	ANO1 block	VIM-2 inh
Cc1ccccc1N=C1c2cc([N+](=O)[O-])ccc2-c2ncccc21	n	9.66	n	n	n	n
O=C(CS(=O)CC(=O)NC12CC3CC(CC(C3)C1)C2)Nc1ccc(F)cc1 (stereo unspecified)	n	n	n	n	n	n
CC(=O)Nc1cccc(-c2csc(Nc3cc(C)ccn3)n2)c1	n	n	n	n	25	n
COc1ccccc1CNC(=O)N1CCN(c2ccccc2C)CC1	n	n	n	52	n	n
Cc1cc(C)c2[nH]c(=O)c(CN(Cc3cccnc3)C(=S)NCCCN(C)C)cc2c1	n	n	n	n	n	9.3
CC(=O)c1ccc(Nc2cc(C)nc3ccc(C)cc23)cc1	n	n	n	n	n	8.4
OCCN1CCN(c2nc(-c3ccccc3O)nc3ccccc23)CC1	n	n	n	n	n	11
CCOC(=O)c1sc(N(Cc2ccccc2)C(=O)CCl)nc1C	n	n	n	n	n	n
CCOC(=O)c1sc(NC(=O)CCN2C(=O)c3ccccc3C2=O)c(C(=O)OCC)c1C	n	n	n	n	n	n
C[C@H]1CN=C(Nc2ccccc2)N1CC1CCC1	n	n	n	n	n	n
CCCn1c2ccc(F)cc2c2nnc(SCCN3CCCCC3)nc21	n	n	n	n	n	n
C#CCn1cc(/C=C2\NC(=O)NC2=O)c2ccccc21	n	n	n	n	n	n
Cc1cc(C)c2nc(SCC(=O)NC(=O)c3cccn3C)cc(C)c2c1	n	n	n	n	n	n
Cc1ccc(-n2c(-c3cn(C)nc3C)n[nH]c2=S)cc1	n	n	x	n	n	8.9
COC(=O)c1sccc1OCc1cccc(OC)c1	n	n	n	n	n	n
FC(F)(F)c1cnc(NNC(=S)Nc2ccc(Cl)cc2)c(Cl)c1	n	n	n	n	25	n
OCc1cccc[n+]1CCc1ccccc1	n	n	n	x	n	x
Cc1c(N=Cc2cccs2)c(=O)n(-c2ccccc2)n1C	n	n	n	n	100	n
CC(=O)c1cccc(NC(=O)c2nc(-c3ccccc3)oc2C)c1	n	n	n	n	n	n
CCN(CC(=O)NCc1ccc(Cl)cc1)C(=O)C1CCN(S(=O)(=O)c2ccc(OC)c(OC)c2)CC1	n	n	n	x	n	x
O=C(CNC(=O)c1ccccc1F)NCc1ccncc1	x	x	n	x	x	x
Cc1ccc(NC(=O)CSCC(=O)N2CCN(c3cccc(C(F)(F)F)c3)CC2)cc1	n	n	n	x	n	x
COc1ccccc1CNC(=O)COC(=O)c1cccc(S(=O)(=O)N2CCOCC2)c1	n	n	n	x	n	x
OCCSc1nc(-c2cccnc2)nc2ccccc12	n	n	n	n	n	7.7
O=C(CSc1nnc2ccc3ccccc3n12)N1CCOCC1	n	n	n	n	n	n
SMILES	CHT block	CHT PAM	TMEM16A act	IMP-1 inh	ANO1 block	VIM-2 inh
Cn1c(C(=O)NCCN2CCOCC2)cc2c(=O)n(C)c3ccccc3c21	n	n	n	n	n	13
COc1cc(/C=C2/SC(=S)N(Cc3ccccc3)C2=O)ccc1O	n	n	n	4.7	n	n
CCN(c1ccccc1)S(=O)(=O)c1ccc(NC(=O)c2nc(S(C)(=O)=O)ncc2Cl)cc1	n	n	-7.62	n	n	n
CCn1c(SCC(=O)N(C(C)C)C(C)C)nnc1-c1cc2ccccc2cc1O	n	n	n	n	n	12
NC(=O)c1ccc(NC(=O)CCC(=O)c2cccs2)cc1	n	n	n	5.0	n	n
COCC1CCN(C(=O)c2ccc(OC)c(OC3CCN(C(C)C)CC3)c2)CC1	n	n	n	n	n	n
COc1ccc(Cl)cc1NC(=O)CN(C)C(=O)c1cn2ccccc2n1	x	x	n	x	x	x
CCN(C(=O)CSc1nc2cc(S(=O)(=O)N(CC)CC)ccc2o1)C1CCS(=O)(=O)C1 (stereo unspecified)	n	n	n	n	n	n
OC1(c2cccc(C(F)(F)F)c2)CCN(c2ncnc3c2[nH]c2ccccc23)CC1	n	n	n	n	100	n
